# In ChEMBL document CHEMBL4811225 (J Med Chem, 2021):
# Where a SMILES comes first, the peptide text is derived from it. Bridges are numbered along the chain shown (N, C = ends).
# Tests used:
# [1] = target: T1, Neuronal acetylcholine receptor; alpha2/beta2 (Homo sapiens, UniProt P17787+Q15822); assay: Inhibition of human alpha2beta2 nAChR expressed in Xenopus laevis oocytes assessed as inhibition of acetylcholine-induced current response by two-electrode voltage-clamp method; format: cell-based, Oocyte
# Outline: (§1)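 Two-electrode voltage clamp of stage IV–V oocytes 1–5 days after equal-ratio cRNA injection; ACh 100 μM (β2-containing subtypes, α9α10), 1 s every 60 s in frog saline. Peptide perfused up to 1 μM, responses normalized to mean of three control responses; above 1 μM, 5 min static bath. IC50 with 95% CI; n = oocytes.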
# Homo sapiens [2] = organism: Homo sapiens; assay: Selectivity ratio of IC50 for human alpha2beta4 nAChR to IC50 for human alpha6/alpha3beta4 nAChR
# Outline: (§2)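 Ratio of each subtype's IC50, from TEVC inhibition of ACh-evoked currents in X. laevis oocytes, to the IC50 at the same species' α6/α3β4 nAChR; IC50 values with 95% CI, n = number of oocytes.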
# Rattus norvegicus [3] = organism: Rattus norvegicus; assay: Selectivity ratio of IC50 for rat alpha6/alpha3beta2beta3 nAChR to IC50 for rat alpha6/alpha3beta4 nAChR; outline: as §2
# [4] = target: Neuronal acetylcholine receptor; alpha4/beta2 (Rattus norvegicus) (UniProt P09483+P12390); assay: Inhibition of rat alpha4beta2 nAChR expressed in Xenopus laevis oocytes assessed as inhibition of acetylcholine-induced current response at 10 uM by two-electrode voltage-clamp method relative to control; format: cell-based; conditions: Oocyte
# Outline: (§3)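 Oocytes (stage IV–V) injected with equal-ratio cRNAs of cloned subunits; TEVC 1–5 days post-injection. ACh 100 μM for β2-containing and α9α10 subtypes, 1 s pulses every 60 s. Peptide 10 μM in 5 min static bath; response normalized to ACh response after 5 min control-saline bath; mean ± SD, n = 4.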
# [5] = target: Nicotinic acetylcholine receptor alpha6/alpha3/beta4 (Rattus norvegicus, UniProt P04757+P12392+P43143); format: cell-based, Oocyte
# Nicotinic acetylcholine receptor alpha6/alpha3/beta4 (Rattus norvegicus, UniProt P04757+P12392+P43143), sequence (P04757 whole entry): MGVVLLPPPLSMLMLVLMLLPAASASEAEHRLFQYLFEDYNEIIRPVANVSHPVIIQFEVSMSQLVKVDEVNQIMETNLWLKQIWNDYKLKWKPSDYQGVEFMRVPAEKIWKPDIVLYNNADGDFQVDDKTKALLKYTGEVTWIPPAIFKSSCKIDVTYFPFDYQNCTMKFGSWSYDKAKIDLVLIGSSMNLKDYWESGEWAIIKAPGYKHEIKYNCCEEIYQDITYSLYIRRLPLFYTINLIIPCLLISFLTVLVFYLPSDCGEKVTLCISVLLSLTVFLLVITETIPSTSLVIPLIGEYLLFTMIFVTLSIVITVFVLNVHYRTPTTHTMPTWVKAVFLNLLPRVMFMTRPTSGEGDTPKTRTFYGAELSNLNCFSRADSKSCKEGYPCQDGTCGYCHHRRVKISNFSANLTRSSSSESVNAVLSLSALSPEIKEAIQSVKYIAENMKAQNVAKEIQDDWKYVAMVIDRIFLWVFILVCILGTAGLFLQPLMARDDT
# Nicotinic acetylcholine receptor alpha6/alpha3/beta4 (Rattus norvegicus, UniProt P04757+P12392+P43143), sequence (P12392 whole entry): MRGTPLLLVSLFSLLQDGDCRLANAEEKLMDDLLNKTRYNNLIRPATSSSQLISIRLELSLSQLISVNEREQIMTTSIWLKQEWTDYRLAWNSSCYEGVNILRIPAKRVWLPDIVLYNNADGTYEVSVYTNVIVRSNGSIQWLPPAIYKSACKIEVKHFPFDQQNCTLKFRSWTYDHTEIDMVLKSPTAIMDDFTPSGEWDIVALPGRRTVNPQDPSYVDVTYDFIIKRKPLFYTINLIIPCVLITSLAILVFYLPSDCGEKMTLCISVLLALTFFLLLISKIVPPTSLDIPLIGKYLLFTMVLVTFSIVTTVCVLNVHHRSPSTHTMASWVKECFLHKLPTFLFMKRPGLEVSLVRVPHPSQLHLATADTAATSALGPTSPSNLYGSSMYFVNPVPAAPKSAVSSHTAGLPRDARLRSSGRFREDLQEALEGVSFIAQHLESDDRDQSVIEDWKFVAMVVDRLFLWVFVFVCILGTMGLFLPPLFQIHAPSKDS
# Nicotinic acetylcholine receptor alpha6/alpha3/beta4 (Rattus norvegicus, UniProt P04757+P12392+P43143), sequence (P43143 whole entry): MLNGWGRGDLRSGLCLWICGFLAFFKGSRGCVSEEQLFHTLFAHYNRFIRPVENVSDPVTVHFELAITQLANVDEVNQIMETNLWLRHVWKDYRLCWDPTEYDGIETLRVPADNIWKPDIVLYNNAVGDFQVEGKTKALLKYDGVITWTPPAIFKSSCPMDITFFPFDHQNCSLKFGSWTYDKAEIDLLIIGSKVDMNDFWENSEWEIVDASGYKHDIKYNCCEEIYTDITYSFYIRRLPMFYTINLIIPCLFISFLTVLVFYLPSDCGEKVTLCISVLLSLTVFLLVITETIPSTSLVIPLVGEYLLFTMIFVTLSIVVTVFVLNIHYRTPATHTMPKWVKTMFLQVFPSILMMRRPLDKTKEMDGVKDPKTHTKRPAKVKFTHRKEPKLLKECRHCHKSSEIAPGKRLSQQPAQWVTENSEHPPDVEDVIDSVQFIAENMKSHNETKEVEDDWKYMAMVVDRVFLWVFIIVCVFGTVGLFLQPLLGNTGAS
# [6] = target: Nicotinic acetylcholine receptor alpha-1/beta-1/delta/epsilon (Homo sapiens) (UniProt P02708+P11230+Q07001+Q04844); assay: Inhibition of human alpha1beta1deltaepsilon nAChR expressed in Xenopus laevis oocytes assessed as inhibition of acetylcholine-induced current response at 10 uM by two-electrode voltage-clamp method relative to control; format: cell-based; conditions: Oocyte
# Outline: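 Human α1, β1, δ and ε cDNAs injected in equal ratios into the nucleus of stage IV–V X. laevis oocytes; TEVC 1–5 days later. ACh 100 μM, 1 s pulses at 60 s intervals. Peptide 10 μM applied as 5 min static bath; response normalized to ACh response after 5 min bath of control saline; mean ± SD, n = 4.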
# [7] = target: Nicotinic acetylcholine receptor alpha9/alpha10 (Rattus norvegicus, UniProt P43144+Q9JLB5); assay: Inhibition of rat alpha9alpha10 nAChR expressed in Xenopus laevis oocytes assessed as inhibition of acetylcholine-induced current response by two-electrode voltage-clamp method; format: cell-based, Oocyte; outline: as §1
# Nicotinic acetylcholine receptor alpha9/alpha10, sequence (P43144 whole entry): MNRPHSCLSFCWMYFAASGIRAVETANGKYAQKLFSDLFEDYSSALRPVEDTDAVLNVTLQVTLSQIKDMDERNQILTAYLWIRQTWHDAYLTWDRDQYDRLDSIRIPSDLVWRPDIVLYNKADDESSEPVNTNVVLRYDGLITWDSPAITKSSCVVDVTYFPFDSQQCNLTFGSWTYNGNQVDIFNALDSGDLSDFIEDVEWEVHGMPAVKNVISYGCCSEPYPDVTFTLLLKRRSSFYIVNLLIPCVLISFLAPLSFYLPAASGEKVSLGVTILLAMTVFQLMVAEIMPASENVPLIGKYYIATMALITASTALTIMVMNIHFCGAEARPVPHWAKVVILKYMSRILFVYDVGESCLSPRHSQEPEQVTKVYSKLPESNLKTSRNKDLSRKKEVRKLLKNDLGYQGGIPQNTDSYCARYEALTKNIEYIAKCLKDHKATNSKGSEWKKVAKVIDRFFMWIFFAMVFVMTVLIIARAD
# Nicotinic acetylcholine receptor alpha9/alpha10, sequence (Q9JLB5 whole entry): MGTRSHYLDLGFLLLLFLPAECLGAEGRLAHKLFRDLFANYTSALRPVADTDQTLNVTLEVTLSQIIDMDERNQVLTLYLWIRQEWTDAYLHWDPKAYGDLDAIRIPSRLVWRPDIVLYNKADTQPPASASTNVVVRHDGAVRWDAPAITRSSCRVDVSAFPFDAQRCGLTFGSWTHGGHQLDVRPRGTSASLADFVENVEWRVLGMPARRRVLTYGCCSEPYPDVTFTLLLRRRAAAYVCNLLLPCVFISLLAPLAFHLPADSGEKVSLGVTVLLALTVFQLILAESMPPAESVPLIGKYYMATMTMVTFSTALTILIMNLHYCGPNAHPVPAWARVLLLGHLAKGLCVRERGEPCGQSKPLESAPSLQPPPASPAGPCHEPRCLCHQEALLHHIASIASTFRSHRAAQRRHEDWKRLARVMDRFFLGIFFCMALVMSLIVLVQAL
# [8] = target: Neuronal acetylcholine receptor; alpha2/beta4 (Rattus norvegicus, UniProt P12389+P12392); assay: Inhibition of rat alpha2beta4 nAChR expressed in Xenopus laevis oocytes assessed as inhibition of acetylcholine-induced current response by two-electrode voltage-clamp method; format: cell-based, Oocyte
# Neuronal acetylcholine receptor; alpha2/beta4 (Rattus norvegicus, UniProt P12389+P12392), sequence (P12389 whole entry, the tested form may be a part): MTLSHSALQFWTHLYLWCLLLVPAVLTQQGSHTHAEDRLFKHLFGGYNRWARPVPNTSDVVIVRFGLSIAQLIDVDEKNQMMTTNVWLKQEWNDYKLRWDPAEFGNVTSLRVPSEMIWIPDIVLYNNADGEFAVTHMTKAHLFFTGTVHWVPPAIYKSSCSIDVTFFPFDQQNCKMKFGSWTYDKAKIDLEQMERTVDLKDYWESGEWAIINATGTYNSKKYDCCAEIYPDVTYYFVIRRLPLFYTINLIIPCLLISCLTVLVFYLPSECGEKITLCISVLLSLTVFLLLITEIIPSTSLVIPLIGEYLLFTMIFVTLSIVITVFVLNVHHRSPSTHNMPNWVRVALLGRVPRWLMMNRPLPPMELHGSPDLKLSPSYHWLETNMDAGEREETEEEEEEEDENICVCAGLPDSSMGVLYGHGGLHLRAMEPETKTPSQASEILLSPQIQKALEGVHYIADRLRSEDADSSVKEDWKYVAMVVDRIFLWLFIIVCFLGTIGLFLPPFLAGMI
# Neuronal acetylcholine receptor; alpha2/beta4 (Rattus norvegicus, UniProt P12389+P12392), sequence (P12392 whole entry, the tested form may be a part): as the sequence (P12392 whole entry) above
# Outline: (§4)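 TEVC on stage IV–V oocytes 1–5 days after equal-ratio cRNA injection (α2β4, α3β4, α4β4, α7). ACh 300 μM, 1 s pulses at 60 s intervals under frog saline perfusion. Peptide perfused to 1 μM, normalized to average of three control responses; higher concentrations by 5 min static bath. IC50 with 95% CI, n oocytes.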
# [9] = target: Neuronal acetylcholine receptor; alpha9/alpha10 (Homo sapiens, UniProt Q9GZZ6+Q9UGM1); assay: Inhibition of human alpha9alpha10 nAChR expressed in Xenopus laevis oocytes assessed as inhibition of acetylcholine-induced current response by two-electrode voltage-clamp method; format: cell-based, Oocyte; outline: as §1
# Neuronal acetylcholine receptor; alpha9/alpha10, sequence (Q9UGM1 whole entry): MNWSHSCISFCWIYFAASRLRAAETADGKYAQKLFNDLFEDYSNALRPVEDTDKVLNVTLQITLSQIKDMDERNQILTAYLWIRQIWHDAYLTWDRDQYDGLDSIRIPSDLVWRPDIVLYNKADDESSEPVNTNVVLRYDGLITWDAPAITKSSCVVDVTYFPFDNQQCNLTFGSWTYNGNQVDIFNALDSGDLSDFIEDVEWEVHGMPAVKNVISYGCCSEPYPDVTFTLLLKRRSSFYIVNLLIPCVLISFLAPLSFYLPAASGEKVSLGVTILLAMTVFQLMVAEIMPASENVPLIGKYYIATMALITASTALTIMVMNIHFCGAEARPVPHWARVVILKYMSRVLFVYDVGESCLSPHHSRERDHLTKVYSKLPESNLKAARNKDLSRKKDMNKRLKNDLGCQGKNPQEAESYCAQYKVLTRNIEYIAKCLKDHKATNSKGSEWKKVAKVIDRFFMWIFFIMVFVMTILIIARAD
# Neuronal acetylcholine receptor; alpha9/alpha10, sequence (Q9GZZ6 whole entry): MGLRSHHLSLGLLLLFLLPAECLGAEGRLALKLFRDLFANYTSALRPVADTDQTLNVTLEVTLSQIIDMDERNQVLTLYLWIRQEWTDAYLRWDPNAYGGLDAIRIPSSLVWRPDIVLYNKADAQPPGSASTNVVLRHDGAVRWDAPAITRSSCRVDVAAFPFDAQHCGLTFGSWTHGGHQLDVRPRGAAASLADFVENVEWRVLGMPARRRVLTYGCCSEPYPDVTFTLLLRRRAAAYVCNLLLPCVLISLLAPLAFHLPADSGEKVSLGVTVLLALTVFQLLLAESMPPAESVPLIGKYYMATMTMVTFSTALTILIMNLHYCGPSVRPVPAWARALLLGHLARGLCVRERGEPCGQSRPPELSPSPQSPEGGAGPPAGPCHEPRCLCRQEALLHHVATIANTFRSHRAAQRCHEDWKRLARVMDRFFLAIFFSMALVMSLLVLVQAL
# Homo sapiens [10] = organism: Homo sapiens; assay: Selectivity ratio of IC50 for human alpha2beta2 nAChR to IC50 for human alpha6/alpha3beta4 nAChR; outline: as §2
# Homo sapiens [11] = organism: Homo sapiens; assay: Selectivity ratio of IC50 for human alpha9alpha10 nAChR to IC50 for human alpha6/alpha3beta4 nAChR; outline: as §2
# [12] = target: Neuronal acetylcholine receptor; alpha4/beta2 (Homo sapiens, UniProt P17787+P43681); assay: Inhibition of human alpha4beta2 nAChR expressed in Xenopus laevis oocytes assessed as inhibition of acetylcholine-induced current response at 10 uM by two-electrode voltage-clamp method relative to control; format: cell-based; conditions: Oocyte; outline: as §3
# [13] = target: Nicotinic acetylcholine receptor alpha6/alpha3/beta4 (Rattus norvegicus) (UniProt P04757+P12392+P43143); conditions: Oocyte
# [14] = target: Neuronal acetylcholine receptor; alpha3/beta4 (Homo sapiens, UniProt P30926+P32297); assay: Inhibition of human alpha3beta4 nAChR expressed in Xenopus laevis oocytes assessed as inhibition of acetylcholine-induced current response by two-electrode voltage-clamp method; format: cell-based, Oocyte; outline: as §4
# [15] = target: Nicotinic acetylcholine receptor alpha9/alpha10 (Rattus norvegicus) (UniProt P43144+Q9JLB5); assay: Inhibition of rat alpha9alpha10 nAChR expressed in Xenopus laevis oocytes assessed as inhibition of acetylcholine-induced current response at 10 uM by two-electrode voltage-clamp method relative to control; format: cell-based; conditions: Oocyte; outline: as §3
# Rattus norvegicus [16] = organism: Rattus norvegicus; assay: Selectivity ratio of IC50 for rat alpha9alpha10 nAChR to IC50 for rat alpha6/alpha3beta4 nAChR; outline: as §2
# [17] = target: Neuronal acetylcholine receptor; alpha2/beta4 (Rattus norvegicus) (UniProt P12389+P12392); assay: Inhibition of rat alpha2beta4 nAChR expressed in Xenopus laevis oocytes assessed as inhibition of acetylcholine-induced current response at 10 uM by two-electrode voltage-clamp method relative to control; format: cell-based; conditions: Oocyte
# Outline: (§5)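 Stage IV–V X. laevis oocytes expressing equal-ratio cRNAs of α2β4, α3β4, α4β4 or α7 subunits; TEVC 1–5 days after injection. ACh 300 μM, 1 s at 60 s intervals. 10 μM peptide as 5 min static bath, normalized to ACh response after 5 min bath of control saline; mean ± SD, n = 4.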
# [18] = target: T2, Nicotinic acetylcholine receptor alpha6/alpha3/beta4 (Homo sapiens, UniProt P30926+P32297+Q15825); conditions: Oocyte
# [19] = target: T1, Neuronal acetylcholine receptor; alpha2/beta2; assay: Inhibition of human alpha2beta2 nAChR expressed in Xenopus laevis oocytes assessed as inhibition of acetylcholine-induced current response at 10 uM by two-electrode voltage-clamp method relative to control; format: cell-based; conditions: Oocyte; outline: as §3
# [20] = target: Neuronal acetylcholine receptor; alpha9/alpha10 (Homo sapiens) (UniProt Q9UGM1+Q9GZZ6); assay: Inhibition of human alpha9alpha10 nAChR expressed in Xenopus laevis oocytes assessed as inhibition of acetylcholine-induced current response at 10 uM by two-electrode voltage-clamp method relative to control; format: cell-based; conditions: Oocyte; outline: as §3
# [21] = target: Neuronal acetylcholine receptor; alpha2/beta4 (Homo sapiens, UniProt P30926+Q15822); assay: Inhibition of human alpha2beta4 nAChR expressed in Xenopus laevis oocytes assessed as inhibition of acetylcholine-induced current response at 10 uM by two-electrode voltage-clamp method relative to control; format: cell-based; conditions: Oocyte; outline: as §5
# [22] = target: T2, Nicotinic acetylcholine receptor alpha6/alpha3/beta4; format: cell-based, Oocyte
smiles,measurement,setting,value
"CC[C@H](C)[C@@H]1NC(=O)[C@H](CCC(=O)O)NC(=O)[C@@H]2CCCN2C(=O)[C@H](Cc2cnc[nH]2)NC(=O)[C@H](CC(N)=O)NC(=O)[C@H](C(C)C)NC(=O)[C@H](CC(N)=O)NC(=O)[C@@H]2CSSC[C@H](NC(=O)CN)C(=O)N[C@@H](CSSC[C@@H](C(N)=O)NC1=O)C(=O)N[C@@H](CO)C(=O)N[C@@H](Cc1cnc[nH]1)C(=O)N1CCC[C@H]1C(=O)N[C@@H](C(C)C)C(=O)N2 (H-GCCSHPVCNVNHPEIC-NH2; disulfide 2-8, 3-16)",IC50,[1],> 10 µM
same,Ratio IC50,Homo sapiens [2],> 50000
same,Ratio IC50,Rattus norvegicus [3],227
same,inhibition,[4],81%
same,IC50,[5],0.00048 µM
same,inhibition,[6],93%
same,IC50,[7],> 10 µM
same,IC50,[8],> 10 µM
same,IC50,[9],> 10 µM
same,Ratio IC50,Homo sapiens [10],> 50000
same,Ratio IC50,Homo sapiens [11],> 50000
same,inhibition,[12],91%
same,deltalogIC50,[13],-2.4
same,IC50,[14],0.179 µM
same,inhibition,[15],69%
same,Ratio IC50,Rattus norvegicus [16],> 20000
same,inhibition,[17],85%
same,deltalogIC50,[18],-1.5
same,inhibition,[19],95%
same,inhibition,[20],76%
same,inhibition,[21],84%
same,IC50,[22],0.0002 µM
